Assay outcomes: PubChem BioAssay, several laboratories
CXCR6 inh: CXCR6 receptor inhibitors, primary screen, cell-based, beta-arrestin, luminescence, CHO-K1 PathHunter, 1536-well | inhibition, % at 20 µM | 360,000 compounds, 0.36% hits | AID 602244, 2012; in the data active means inhibition above about 34%, passing the limit was not always enough;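 further: antagonist mode with CXCL16 agonist at 10 nM final; 0% = 10 nM CXCL16 with DMSO and 100% = unstimulated wells without agonist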
m5-HT2A agonist: mouse Htr2a agonists via beta-arrestin recruitment, primary screen, cell-based, luminescence; activation, % at 7.6 µM; 360,000 compounds, 0.66% hits; CHO-K1 mHTR2A beta-arrestin complementation; percent of 30 µM serotonin response; 5-hydroxytryptamine receptor 2A (Mus musculus), P35363;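 active means activation above a run cutoff, the mean activation of all tested compounds plus 3 SD, cut at about 14% in these data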;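 further: 0% = plate median of compound wells and 100% = 30 µM serotonin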
APJ antag: antagonists of human apelin receptor APJ, primary screen, CHO-K1 cells, beta-arrestin complementation, luminescence. P35414. inhibition, % at 20 µM. 330,000 compounds, 0.32% hits. AID 2521, 2010;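 active means inhibition above about 40% at 20 µM, limit read from the data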;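 further: cells challenged with 10 nM apelin-13 agonist together with compound; plate controls were apelin-13 plus DMSO wells for no effect and DMSO wells lacking apelin-13 for full effect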
CCR6 antag: CCR6 receptor antagonists, primary screen, cell-based, CHO-K1, luminescence, beta-arrestin, uHTS; 340,000 compounds, 0.49% hits; AID 493098, 2011; C-C chemokine receptor type 6 (Homo sapiens), P51684; CHO-K1 CCR6 PathHunter beta-arrestin, CCL20-stimulated; inhibition, % at 20 µM;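 active means compounds whose inhibition of the agonist-driven luminescence signal at 20 µM reaches about 50%, limit read from the data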;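 further: cells stimulated with CCL20 at 14 nM final; plate controls were DMSO with CCL20 for no effect and DMSO without agonist for full effect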
EBI2 antag: EBI2 receptor antagonists, beta-arrestin recruitment, primary screen, cell-based, luminescence, 7a,25-OHC stimulation, uHTS; G-protein coupled receptor 183 (Homo sapiens), P32249; 7a,25-OHC stimulated; inhibition, % at 5 µM; 360,000 compounds, 0.81% hits; in the data active means inhibition above about 38%;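 further: enzyme fragment complementation signal reports receptor beta-arrestin coupling in cells; 0% = agonist plus DMSO wells and 100% = wells without agonist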
APJ agonist: agonists of human apelin receptor APJ, primary screen, CHO-K1 cells, PathHunter beta-arrestin, luminescence; 0% DMSO wells, 100% apelin; 330,000 compounds, 0.11% hits; activation, % at 20 µM;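 active means activation more than six SD over the plate average, tested at 20 µM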;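 further: 0% = DMSO alone and 100% = apelin-13 at 10 nM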
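Test system: CHO-K1 APJ beta-arrestin complementation cell line. Amount: cell density 1000 per well. Controls: DMSO negative, 10 nM Apelin-13 positive. Signal: luminescent beta-gal fragment complementation, chemiluminescent substrate. Read-out basis: agonist-driven arrestin binding to APJ. Timing: compound stimulation 90 min at 25 °C, detection 60 min.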
OPRM1 ag: OPRM1 agonists via beta-arrestin recruitment, confirmation, counter-screen for mouse HTR2A agonist project, cell-based, luminescence, single concentration; shares compounds with m5-HT2A agonist; U2OS OPRM1 beta-arrestin PathHunter; DMSO 0%, DAMGO 9.3 µM 100%; activation, % at 9.3 µM; 2,300 compounds, 5.3% hits; AID 624380, 2012;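 active means mean activation above the mean of DMSO-only wells plus 3 SD, cut at about 0.5% in these data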
Target sequence (P35372 whole entry, looked up): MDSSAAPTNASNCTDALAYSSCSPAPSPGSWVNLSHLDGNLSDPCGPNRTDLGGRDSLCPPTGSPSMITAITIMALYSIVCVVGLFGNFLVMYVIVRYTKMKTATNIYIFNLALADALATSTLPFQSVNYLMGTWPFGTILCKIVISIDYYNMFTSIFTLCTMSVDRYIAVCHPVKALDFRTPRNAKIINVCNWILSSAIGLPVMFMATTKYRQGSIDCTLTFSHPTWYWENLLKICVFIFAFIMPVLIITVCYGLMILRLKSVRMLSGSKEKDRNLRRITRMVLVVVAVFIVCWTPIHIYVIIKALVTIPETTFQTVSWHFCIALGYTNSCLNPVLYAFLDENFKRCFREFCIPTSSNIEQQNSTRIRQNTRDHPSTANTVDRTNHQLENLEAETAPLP
m5-HT2A ag conf: mouse HTR2A agonists, beta-arrestin recruitment, confirmation, cell-based, luminescence, CHO-K1 PathHunter, triplicate. shares compounds with m5-HT2A agonist. activation, % at 7.6 µM. DMSO 0%, 30 µM serotonin 100%. AID 624381, 2012. 2,300 compounds, 19% hits;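 active means mean activation across triplicates above the hit threshold derived in the original primary screen, cut at about 15% in these data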
Numbers without * were called inactive; nt = not tested or not shown. Most compounds without a hit are left out; they make up all but 2.1% or so of the library.

SMILES	CXCR6 inh	m5-HT2A agonist	APJ antag	CCR6 antag	EBI2 antag	APJ agonist	OPRM1 ag	m5-HT2A ag conf
O=C(C1CCN(S(=O)(=O)c2ccc(Br)cc2)CC1)N1CCOCC1	3	0	10	6	-16	-1	nt	nt
CC(C)(CCc1ccccn1)C(=O)C(CCc1ccccn1)CCc1ccccn1	6	14*	nt	16	20	nt	-1	33*
COc1ccc(CCNC(=O)CCCc2ccccc2)cc1OC	5	-2	10	8	6	-3	nt	nt
COc1cccc(CNC(=O)CN2C(=O)COc3ccc(S(=O)(=O)N4CCOCC4)cc32)c1	5	0	12	6	-12	-3	nt	nt
CC1CCN(CCCn2c(SCC(=O)Nc3ccccc3Cl)nc3ccccc3c2=O)CC1	6	43*	12	10	15	-7	0	24*
CCCCNC(=O)CCn1c(=O)c2cccn2c2ccc(F)cc21	-3	-5	8	-2	-5	-2	nt	nt
O=C(NCc1ccc(Cl)cc1)c1cccc(S(=O)(=O)N2CCCC2)c1	-3	-11	1	16	-6	-4	nt	nt
CCCS(=O)(=O)NC(=O)C1(C)CCCN(C(=O)c2sccc2C)C1 (stereo unspecified)	-4	1	nt	nt	-14	nt	nt	nt
CC(C)(C)OC(=O)NNC(=S)NC1CCCCC1	0	16*	-6	1	-5	-2	-1	3
C[C@@H]1CN([C@H](C)CO)C(=O)CCCn2nncc2CO[C@@H]1CN(C)S(=O)(=O)c1ccc(Cl)cc1	5	-2	nt	nt	9	nt	nt	nt
Cn1nnc2c[n+](CC(=O)c3ccc(Cl)cc3)cc(Br)c21	-13	6	-25	-9	-8	7	nt	nt
CCCCn1c(N)c(N(CC(C)C)C(=O)C2CCN(S(=O)(=O)c3ccc(Cl)cc3)CC2)c(=O)[nH]c1=O	-19	0	-9	5	-7	13	nt	nt
Cc1ccc(NC(=O)CSc2nc(N)cc(=O)[nH]2)cc1S(=O)(=O)N1CCCCCC1	-3	16*	0	13	3	-7	-1	-5
CCC/C(O)=C1\C(=O)CCCC1=NCCc1ccc(OCC)c(OCC)c1	-16	15*	-4	11	0	0	-1	-3
CSCCC(c1nc2ccccc2[nH]1)n1c(C)nc2ccccc21 (stereo unspecified)	-2	0	nt	nt	-8	nt	nt	nt
O=C(NCc1ccc(Cl)cc1)N1CCN(Cc2ccccc2)CC1	1	35*	-22	5	16	4	0	6
O=C(CCNS(=O)(=O)c1ccc(Cl)cc1)N1CCN(c2ncccn2)CC1	-8	11	24	-8	5	-1	nt	nt
Oc1ccc(CCNc2c3ccccc3nc3ccccc23)cc1O	5	42*	-5	19	-1	0	0	58*
O=C(Nc1cccnc1)c1cc(-c2ccco2)on1	-6	20*	-12	-10	-7	-4	-1	-2
Cc1ccc(C(=O)N2CCN(c3ccccn3)CC2)cc1	-8	4	-12	4	0	-6	nt	nt
CCOc1ccc(-n2c(SCc3nc(-c4cccs4)no3)nnc2-c2ccncc2)cc1	4	29*	13	13	19	-4	-1	-4
C=CCn1c(=O)c2ccc(C(=O)NCc3ccccc3)cc2n(Cc2ccc(Cl)cc2)c1=O	2	6	10	22	27	-3	nt	nt
CCCC[C@@H]1CNC(=O)C(=O)N1CCc1cc(C(F)(F)F)cc(C(F)(F)F)c1	-2	15*	14	-6	-1	0	0	-2
Cc1cc(C)c2nc(NNC(=O)c3ccc(S(=O)(=O)N4CC(C)CC(C)C4)cc3)sc2c1 (stereo unspecified)	13	62*	-3	21	9	-2	0	-4
Cc1ccc(NC(=O)CCN2C(=O)c3ccccc3C2=O)cc1	2	23*	-1	10	-10	-2	0	-3
SMILES	CXCR6 inh	m5-HT2A agonist	APJ antag	CCR6 antag	EBI2 antag	APJ agonist	OPRM1 ag	m5-HT2A ag conf
CC(=O)c1ccc(NC(=O)C(C)O/N=C(\N)c2ccccc2)cc1 (stereo unspecified)	4	15*	-5	12	0	-3	-1	-4
O=C(CCC(=O)c1cccs1)Nc1ccc(F)c(F)c1F	0	2	11	11	-7	0	nt	nt
Oc1c(/C=N/c2ccccn2)sc2ccccc12	2	15*	-31	-6	-11	6	0	-2
N#Cc1ccc(CN2CCN(C(=O)CNS(=O)(=O)c3ccc4c(c3)OCCCO4)CC2)cc1	0	15*	3	10	-2	-2	-1	-3
COc1ccc(C2=CC(=O)C[C@H](CN3C(=O)c4ccccc4C3=O)N(C(=O)OC(C)(C)C)O2)cc1	8	15*	nt	0	16	nt	-1	-5
NS(=O)(=O)c1ccc(NC(=O)COC(=O)C2CC(=O)N(Cc3ccccc3)C2)cc1 (stereo unspecified)	0	16*	16	-6	-12	-5	0	2
CC(=O)N1Cc2ccccc2CC1C(=O)NCc1ccccc1F (stereo unspecified)	5	16*	-7	12	0	-2	0	-1
CC(C)NS(=O)(=O)c1ccc(CCC(=O)N2CCCCC2)cc1	6	-3	-20	10	-3	1	nt	nt
CCOc1ccccc1N1CCN(Cc2ccc(Br)s2)CC1	-2	48*	10	13	17	-3	0	26*
COc1ccc(NS(=O)(=O)c2cc(NC(=O)c3ccc(=O)[nH]n3)ccc2C)cc1	3	0	3	4	5	-4	nt	nt
O=C(NCCc1ccccc1)C(c1ccccc1F)N(C(=O)c1csnn1)C1CC1 (stereo unspecified)	6	-1	21	-15	-1	2	nt	nt
COc1ccc(NC(=O)CN(C)CC(=O)N2CCCCCC2)cc1	5	12	12	11	9	-3	nt	nt
C#CCN(C[C@@H]1[C@@H](OC(=O)NCc2ccccc2F)[C@@H](OC(=O)NCc2ccccc2F)Cn2c(=O)n(CCCCCC)c(=O)n21)S(=O)(=O)c1ccc(C)cc1	6	-9	nt	nt	14	nt	nt	nt
CN(Cc1ccccc1)CC(O)COc1ccc(CNCCOc2cccnc2)cc1 (stereo unspecified)	-7	18*	-2	-5	1	-2	-1	38*
